Publication PMC5339005 (International Journal of Nanomedicine, 2017)
Structures can show the parent of a compound that is named as a salt. Square brackets hold non-standard residues; d marks the D form. Peptide text beside a SMILES is read from it. Sar = CNCC(=O)O

What was measured:
HCEpiC and ARPE-19 cells = experiment: Gly-Sar cell viability by MTT assay; assay type: cell-based; conditions: even at 10 mM; cells not stated at the place (Figure S6)
HCEpiC [1] = experiment: Cellular uptake, inverted fluorescence microscope, HCEpiC; assay type: cell-based, human; conditions: 2 μg/mL FITC, 37°C, 1, 2 and 4 h
Method in brief: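 HCEpiC were grown in poly-L-lysine-coated flasks (2 μg/cm2) in serum-free corneal epithelial medium with growth supplement, under 5% CO2 at 37°C. They were seeded at 5×10^4 cells/well in 24-well plates and grown 6 days, with medium refreshed every 2 days. Cells were exposed for 1, 2 and 4 h at 37°C to FITC-labeled test nanocomposites, free FITC or polymer–FITC control solution, at 2 μg/mL FITC. They were washed three times with DPBS and imaged by inverted fluorescence microscopy.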

ARPE-19 cells [2] = experiment: Cellular uptake, inverted fluorescence microscope, ARPE-19; assay type: cell-based; conditions: ARPE-19, 4 μg/mL FITC, 37°C, 1, 2 and 4 h
Method in brief: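 ARPE-19 cells were grown in DMEM/F-12 with 10% FBS under 5% CO2 at 37°C. They were seeded at 5×10^4 cells/well in 24-well plates and grown 2 days. Cells were exposed for 1, 2 and 4 h at 37°C to FITC-labeled test nanocomposites, free FITC or polymer–FITC control solution (3.8×10−4% or 0.008% w/v polymer), at 4 μg/mL FITC. They were washed three times with PBS and imaged by inverted fluorescence microscopy.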

HCEpiC [3] = experiment: Flow cytometry uptake mechanism with endocytic inhibitors, HCEpiC; assay type: cell-based, human; conditions: inhibitor pre-incubated 30 min, nanocomposites 4 h
Method in brief: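 HCEpiC were seeded at 10^5 cells/well in 12-well plates and grown 6 days, with medium refreshed every 2 days. FITC-labeled nanocomposites (2 μg/mL FITC) were then added for 4 h at 37°C. Cells were rinsed twice with cold DPBS, trypsinized, resuspended at 5×10^5–1×10^6 cells/mL and read by flow cytometry at 495/525 nm. Untreated cells served as control; n=3.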

ARPE-19 cells [4] = experiment: Flow cytometry uptake mechanism with endocytic inhibitors, ARPE-19; assay type: cell-based; conditions: inhibitor pre-incubated 30 min, nanocomposites 4 h
Method in brief: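 ARPE-19 cells were seeded at 10^5 cells/well in 12-well plates and grown 5 days, with one medium change. FITC-labeled nanocomposites (4 μg/mL FITC) were then added for 4 h at 37°C in serum-free medium. Cells were rinsed with cold PBS, trypsinized and read by flow cytometry at 495/525 nm. Untreated cells served as control; n=3.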

[5] = In vitro drug release, dynamic dialysis method; assay type: physicochemical; conditions: PBS pH 7.4, within 2 h
Method in brief: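 Free drug solution or drug-loaded nanosheet suspension (1 mL, 50 μg drug) was placed in a dialysis bag (MWCO 8–14 kDa) in PBS pH 7.4 at 35°C±0.5°C, shaken at 400 rpm. Samples of 0.5 mL were taken at 10–720 min, filtered through 0.22 μm and replaced with fresh PBS. Drug was quantified by HPLC.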

Compound | Effect of inhibitor on cellular uptake of FITC-labeled nanocomposites vs control (HCEpiC [3]) | Effect of inhibitor on cellular uptake of FITC-labeled nanocomposites vs control (ARPE-19 cells [4]) | further results
CN(CC(=O)O)C(=O)CN [Gly-Sar] (H-Gly-[Sar]-OH) |  |  | Cytotoxicity (cell viability by MTT) (HCEpiC and ARPE-19 cells): no cytotoxicity
O=C1OC2(c3ccc(O)cc3Oc3cc(O)ccc32)c2ccc(N=C=S)cc21 [free FITC, fluorescein isothiocyanate (FITC) isomer I] |  |  | Fluorescence of cells (cellular uptake) (HCEpiC [1]): negligible fluorescence; Fluorescence of cells (cellular uptake) (ARPE-19 cells [2]): negligible fluorescence
C[C@@H]1[C@H](O)[C@@H](C)/C=C/C=C/CC/C=C/C=C/C=C/C=C/C(O[C@H]2O[C@H](C)[C@@H](O)[C@H](N)[C@@H]2O)CC2O[C@](O)(CC(O)C(O)CCC(O)CC(O)CC(O)CC(=O)O[C@H]1C)CC(O)C2C(=O)O (stereo partly shown) [Nystatin, nystatin] | no significant influence | no significant influence | 
O=C([O-])c1cc(=O)c2c3nc4ccccc4oc-3cc(=O)c2[nH]1.[Na+] [PRN solution, Pirenoxine sodium] |  |  | Cumulative release of PRN [5]: ~ 100%
[N-]=[N+]=[N-].[Na+] [sodium azide] | decreased | decreased | 
N=C(N)NC(=O)c1nc(Cl)c(N)nc1N [amiloride] | no effect | no effect | 
OC[C@H]1O[C@@](CO)(O[C@H]2O[C@H](CO)[C@@H](O)[C@H](O)[C@H]2O)[C@@H](O)[C@@H]1O [hypertonic sucrose, sucrose] | significantly decreased | significantly decreased | 
CN(C)CCCN1c2ccccc2Sc2ccc(Cl)cc21 [chlorpromazine, chlorpromazine hydrochloride] | significantly decreased | significantly decreased | 
O=c1c(-c2ccc(O)cc2)coc2cc(O)cc(O)c12 [genistein] | no significant influence | no significant influence | 
